Assay results published in ChEMBL document CHEMBL3585281, “Antibacterial Labdane Diterpenoids from Vitex vestita” (2015).
Values after ≈ are worked out from the molar mass of the structure shown.

Assays:
Type in all cases: functional
[1] = system: MRC5; experiment: Cytotoxicity against human MRC5 cells assessed as growth inhibition at 10^-5 M after 72 hrs by MTS assay relative to control; conditions: MRC5, 72 h, read-out: GI
Outline: (§1)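 Cells from ATCC; HCT-116 grown in RPMI 1640 and MRC5 in DMEM, each with 10% FCS and 1% glutamine, 37 °C, 5% CO2. Seeded at 2.5 × 10^3 cells/well, cultured 24 h, then exposed to compounds at 1 and 10 μM final for 72 h. MTS read-out, absorbance 490 nm; percent index from treated/control OD490 × 100, three experiments.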

[2] = system: Mammaliicoccus sciuri; experiment: Antibacterial activity against Staphylococcus sciuri N993 after 18 hrs by agar dilution method; conditions: N993, 18 h
Outline: (§2)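 Agar-dilution MIC against Gram-positive strains. Compounds in DMSO, geometric dilutions giving final 100−0.75 mg/L in Mueller Hinton agar. Strains grown 18 h at 37 °C in trypticase soy broth, diluted in sterile water, spotted by Steers inoculator (about 1000 UFC/spot). Plates incubated 18 h at 37 °C; DMSO blank; ofloxacin positive control. MIC = lowest concentration with no visible growth.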

[3] = system: Enterococcus faecalis; experiment: Antibacterial activity against Enterococcus faecalis N518 after 18 hrs by agar dilution method; conditions: N518, 18 h; outline: as §2
[4] = system: Enterococcus faecalis; experiment: Antibacterial activity against Enterococcus faecalis CIP 103214 after 18 hrs by agar dilution method; conditions: CIP 103214, 18 h; outline: as §2
[5] = system: Bacillus spizizenii; experiment: Antibacterial activity against Bacillus subtilis ATCC 6633 after 18 hrs by agar dilution method; conditions: ATCC 6633, 18 h; outline: as §2
[6] = system: Staphylococcus aureus; experiment: Antibacterial activity against Staphylococcus aureus ATCC 25923 after 18 hrs by agar dilution method; conditions: ATCC 25923, 18 h; outline: as §2
[7] = system: Enterococcus durans; experiment: Antibacterial activity against Enterococcus durans CIP 104999 after 18 hrs by agar dilution method; conditions: CIP 104999, 18 h; outline: as §2
[8] = system: Enterococcus faecium; experiment: Antibacterial activity against Enterococcus faecium N733 after 18 hrs by agar dilution method; conditions: N733, 18 h; outline: as §2
[9] = system: Staphylococcus aureus; experiment: Antibacterial activity against Staphylococcus aureus CIP 53156 after 18 hrs by agar dilution method; conditions: CIP 53156, 18 h; outline: as §2
[10] = system: Enterococcus faecium; experiment: Antibacterial activity against Enterococcus faecium N490 after 18 hrs by agar dilution method; conditions: N490, 18 h; outline: as §2
[11] = system: Staphylococcus haemolyticus; experiment: Antibacterial activity against Staphylococcus haemolyticus CIP 8156 after 18 hrs by agar dilution method; conditions: CIP 8156, 18 h; outline: as §2
[12] = system: Enterococcus faecalis; experiment: Antibacterial activity against Enterococcus faecalis CIP 104676 after 18 hrs by agar dilution method; conditions: CIP 104676, 18 h; outline: as §2
[13] = system: Staphylococcus saprophyticus; experiment: Antibacterial activity against Staphylococcus saprophyticus E260 after 18 hrs by agar dilution method; conditions: E260, 18 h; outline: as §2
[14] = system: Streptococcus agalactiae; experiment: Antibacterial activity against Streptococcus agalactiae CIP 103227 after 18 hrs by agar dilution method; conditions: ATCC 13813, 18 h; outline: as §2
[15] = system: Enterococcus faecium; experiment: Antibacterial activity against Enterococcus faecium CIP 103014 after 18 hrs by agar dilution method; conditions: CIP 103014, 18 h; outline: as §2
[16] = system: Enterococcus casseliflavus; experiment: Antibacterial activity against Enterococcus casseliflavus CIP 103018 after 18 hrs by agar dilution method; conditions: CIP 103018, 18 h; outline: as §2
[17] = system: Staphylococcus intermedius; experiment: Antibacterial activity against Staphylococcus intermedius N987 after 18 hrs by agar dilution method; conditions: N987, 18 h; outline: as §2
[18] = system: Enterococcus faecalis; experiment: Antibacterial activity against Enterococcus faecalis N520 after 18 hrs by agar dilution method; conditions: N520, 18 h; outline: as §2
[19] = system: Listeria monocytogenes; experiment: Antibacterial activity against Listeria monocytogenes N836 after 18 hrs by agar dilution method; conditions: N836, 18 h; outline: as §2
[20] = system: Bacillus cereus; experiment: Antibacterial activity against Bacillus cereus N258 after 18 hrs by agar dilution method; conditions: N258, 18 h; outline: as §2
[21] = system: Staphylococcus aureus; experiment: Antibacterial activity against Staphylococcus aureus CIP 5710 after 18 hrs by agar dilution method; conditions: CIP 5710, 18 h; outline: as §2
[22] = system: Staphylococcus aureus; experiment: Antibacterial activity against Staphylococcus aureus CRBIP 2121 after 18 hrs by agar dilution method; conditions: CRBIP 2121, 18 h; outline: as §2
[23] = system: Corynebacterium striatum; experiment: Antibacterial activity against Corynebacterium striatum N840 after 18 hrs by agar dilution method; conditions: N840, 18 h; outline: as §2
[24] = system: Bacillus cereus; experiment: Antibacterial activity against Bacillus cereus CIP 6624 after 18 hrs by agar dilution method; conditions: CIP 6624, 18 h; outline: as §2
[25] = system: Enterococcus gallinarum; experiment: Antibacterial activity against Enterococcus gallinarum N492 after 18 hrs by agar dilution method; conditions: N492, 18 h; outline: as §2
[26] = system: Staphylococcus aureus; experiment: Antibacterial activity against Staphylococcus aureus CIP 53154 after 18 hrs by agar dilution method; conditions: CIP 53154, 18 h; outline: as §2
[27] = system: MRC5; experiment: Cytotoxicity against human MRC5 cells assessed as growth inhibition at 10^-6 M after 72 hrs by MTS assay relative to control; conditions: MRC5, 72 h, read-out: GI; outline: as §1
[28] = system: Enterococcus faecalis; experiment: Antibacterial activity against Enterococcus faecalis N491 after 18 hrs by agar dilution method; conditions: N491, 18 h; outline: as §2
[29] = system: Bacillus cereus; experiment: Antibacterial activity against Bacillus cereus N190 after 18 hrs by agar dilution method; conditions: N190, 18 h; outline: as §2
[30] = system: Listeria monocytogenes; experiment: Antibacterial activity against Listeria monocytogenes CIP 103575 after 18 hrs by agar dilution method; conditions: CIP 103575, 18 h; outline: as §2
[31] = system: Enterococcus avium; experiment: Antibacterial activity against Enterococcus avium CIP 104053 after 18 hrs by agar dilution method; conditions: CIP 104053, 18 h; outline: as §2
[32] = system: Staphylococcus aureus; experiment: Antibacterial activity against Staphylococcus aureus CIP 7625 after 18 hrs by agar dilution method; conditions: CIP 7625, 18 h; outline: as §2
[33] = system: Staphylococcus lugdunensis; experiment: Antibacterial activity against Staphylococcus lugdunensis ATCC 43809 after 18 hrs by agar dilution method; conditions: ATCC 43809, 18 h; outline: as §2
[34] = system: Staphylococcus saprophyticus; experiment: Antibacterial activity against Staphylococcus saprophyticus CIP 76125 after 18 hrs by agar dilution method; conditions: CIP 76125, 18 h; outline: as §2
[35] = system: Enterococcus hirae; experiment: Antibacterial activity against Enterococcus hirae CIP 5855 after 18 hrs by agar dilution method; conditions: CIP 5855, 18 h; outline: as §2
[36] = system: Enterococcus gallinarum; experiment: Antibacterial activity against Enterococcus gallinarum CIP 105985 after 18 hrs by agar dilution method; conditions: CIP 105985, 18 h; outline: as §2
[37] = system: Staphylococcus aureus; experiment: Antibacterial activity against Staphylococcus aureus CIP 483 after 18 hrs by agar dilution method; conditions: CIP 483, 18 h; outline: as §2
[38] = system: Listeria monocytogenes; experiment: Antibacterial activity against Listeria monocytogenes N783 after 18 hrs by agar dilution method; conditions: N783, 18 h; outline: as §2
[39] = system: Listeria monocytogenes; experiment: Antibacterial activity against Listeria monocytogenes N851 after 18 hrs by agar dilution method; conditions: N851, 18 h; outline: as §2
[40] = system: Enterococcus faecium; experiment: Antibacterial activity against Enterococcus faecium N823 after 18 hrs by agar dilution method; conditions: N823, 18 h; outline: as §2
[41] = system: Listeria innocua; experiment: Antibacterial activity against Listeria innocua E044 after 18 hrs by agar dilution method; conditions: E044, 18 h; outline: as §2
[42] = system: Bacillus cereus; experiment: Antibacterial activity against Bacillus cereus N349 after 18 hrs by agar dilution method; conditions: N349, 18 h; outline: as §2
[43] = system: Staphylococcus epidermidis; experiment: Antibacterial activity against Staphylococcus epidermidis CIP 53124 after 18 hrs by agar dilution method; conditions: CIP 53124, 18 h; outline: as §2
[44] = system: Staphylococcus aureus; experiment: Antibacterial activity against Staphylococcus aureus ATCC 9144 oxford after 18 hrs by agar dilution method; outline: as §2
[45] = system: HCT-116; experiment: Cytotoxicity against human HCT116 cells assessed as growth inhibition at 10^-6 M after 72 hrs by MTS assay relative to control; conditions: HCT-116, 72 h, read-out: GI; outline: as §1
[46] = system: Enterococcus faecium; experiment: Antibacterial activity against Enterococcus faecium CIP 107387 after 18 hrs by agar dilution method; conditions: CIP 107387, 18 h; outline: as §2
[47] = system: Enterococcus casseliflavus; experiment: Antibacterial activity against Enterococcus casseliflavus N487 after 18 hrs by agar dilution method; conditions: N487, 18 h; outline: as §2
[48] = system: Enterococcus gallinarum; experiment: Antibacterial activity against Enterococcus gallinarum N489 after 18 hrs by agar dilution method; conditions: N489, 18 h; outline: as §2
[49] = system: Enterococcus faecium; experiment: Antibacterial activity against Enterococcus faecium N507 after 18 hrs by agar dilution method; conditions: N507, 18 h; outline: as §2
[50] = system: HCT-116; experiment: Cytotoxicity against human HCT116 cells assessed as growth inhibition at 10^-5 M after 72 hrs by MTS assay relative to control; conditions: HCT-116, 72 h, read-out: GI; outline: as §1

MIC [2]: 48 µM (≈ 16.1 µg/mL)
MIC [3]: 96 µM (≈ 32.1 µg/mL)
MIC [4]: 96 µM (≈ 32.1 µg/mL)
MIC [5]: 6 µM (≈ 2.01 µg/mL)
MIC [6]: 24 µM (≈ 8.03 µg/mL)
MIC [7]: 24 µM (≈ 8.03 µg/mL)
MIC [8]: 96 µM (≈ 32.1 µg/mL)
MIC [9]: 12 µM (≈ 4.01 µg/mL)
MIC [10]: 48 µM (≈ 16.1 µg/mL)
MIC [12]: 24 µM (≈ 8.03 µg/mL)
MIC [13]: 24 µM (≈ 8.03 µg/mL)
MIC [14]: 12 µM (≈ 4.01 µg/mL)
MIC [15]: 96 µM (≈ 32.1 µg/mL)
MIC [16]: 96 µM (≈ 32.1 µg/mL)
MIC [17]: 12 µM (≈ 4.01 µg/mL)
MIC [18]: 48 µM (≈ 16.1 µg/mL)
MIC [19]: 24 µM (≈ 8.03 µg/mL)
MIC [20]: 6 µM (≈ 2.01 µg/mL)
MIC [21]: 24 µM (≈ 8.03 µg/mL)
MIC [22]: 12 µM (≈ 4.01 µg/mL)
MIC [23]: 24 µM (≈ 8.03 µg/mL)
MIC [24]: 12 µM (≈ 4.01 µg/mL)
MIC [25]: 48 µM (≈ 16.1 µg/mL)
MIC [26]: 24 µM (≈ 8.03 µg/mL)
MIC [28]: 24 µM (≈ 8.03 µg/mL)
MIC [29]: 6 µM (≈ 2.01 µg/mL)
MIC [30]: 24 µM (≈ 8.03 µg/mL)
MIC [31]: 48 µM (≈ 16.1 µg/mL)
MIC [32]: 24 µM (≈ 8.03 µg/mL)
MIC [33]: 24 µM (≈ 8.03 µg/mL)
MIC [34]: 24 µM (≈ 8.03 µg/mL)
MIC [35]: 96 µM (≈ 32.1 µg/mL)
MIC [36]: 96 µM (≈ 32.1 µg/mL)
MIC [37]: 12 µM (≈ 4.01 µg/mL)
MIC [38]: 48 µM (≈ 16.1 µg/mL)
MIC [39]: 48 µM (≈ 16.1 µg/mL)
MIC [40]: 96 µM (≈ 32.1 µg/mL)
MIC [41]: 48 µM (≈ 16.1 µg/mL)
MIC [42]: 6 µM (≈ 2.01 µg/mL)
MIC [43]: 12 µM (≈ 4.01 µg/mL)
MIC [44]: 24 µM (≈ 8.03 µg/mL)
MIC [46]: 96 µM (≈ 32.1 µg/mL)
MIC [47]: 96 µM (≈ 32.1 µg/mL)
MIC [48]: 24 µM (≈ 8.03 µg/mL)
MIC [49]: 96 µM (≈ 32.1 µg/mL)
SMILES: C=C1CC[C@H]2C(C)(C)CCC[C@]2(C)[C@H]1C[C@@H](O)C1=CC(=O)OC1O (stereo not given in full)
inhibition of growth at 10 µM [1]: 95%
MIC [11]: 6 µM (≈ 2.01 µg/mL)
inhibition of growth at 1 µM [27]: 22%
inhibition of growth at 1 µM [45]: 0%
inhibition of growth at 10 µM [50]: 87%
